Source: PubChem BioAssay (several laboratories)
Shown are actives, neighbours in structure and some others; about 27% of the full set was active somewhere.
CYP2C9 activ – activators of human CYP2C9 | P11712 | recombinant CYP2C9, luciferin-H conversion, luminescence; stronger effect = higher value; factor 1 = untreated enzyme, 0 = blocked | activation factor at 5 µM | 1.4% of 96,000 active;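 active = activation factor of 2 or more for CYP2C9 at a 5 µM dose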;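 note: 0 = sulfaphenazole-blocked wells and 1 = vehicle-only wells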
CYP2C19 inhib – blocks human cytochrome P450 2C19. CYP2C19 Supersomes, luciferin-H EGE luminescence, 30 min. inhibition, % at 5 µM. 21% of 96,000 active;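 active = CYP2C19 inhibition above a set limit at 5 µM in the primary screen, cut at about 50% in these data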;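 note: plate controls were negative control wells for no effect and 2.5 mM tranylcypromine positive control for full effect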
Target sequence (P33261 whole entry, looked up): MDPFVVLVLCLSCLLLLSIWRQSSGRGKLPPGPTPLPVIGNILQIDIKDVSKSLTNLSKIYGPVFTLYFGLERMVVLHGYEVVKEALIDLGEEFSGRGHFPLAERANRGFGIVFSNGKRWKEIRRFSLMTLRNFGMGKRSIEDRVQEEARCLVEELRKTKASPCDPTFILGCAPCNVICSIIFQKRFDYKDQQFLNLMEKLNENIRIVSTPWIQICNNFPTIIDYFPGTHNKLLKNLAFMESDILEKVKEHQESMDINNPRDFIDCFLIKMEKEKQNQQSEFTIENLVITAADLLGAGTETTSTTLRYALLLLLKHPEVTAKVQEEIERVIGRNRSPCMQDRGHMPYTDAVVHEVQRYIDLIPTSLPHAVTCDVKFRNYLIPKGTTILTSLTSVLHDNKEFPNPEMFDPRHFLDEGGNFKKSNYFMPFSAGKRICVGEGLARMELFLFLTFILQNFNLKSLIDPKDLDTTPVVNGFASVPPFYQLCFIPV
Cav32 inh – human Cav3.2 channel inhibition, primary screen. Cav3.2-expressing cells, Fluo-4 calcium fluorescence FDSS; stronger effect = lower value. AID 449739. 4% of 100,000 active. B-score at 10 µM;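 active = single-dose well whose peak fluorescence ratio is a statistical outlier from its plate by either plate-standardised score or position-corrected B-score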
Rev-RRE block – inhibitors of HIV-1 Rev-RRE RNA interaction; Rev peptide-RRE RNA binding, FRET; inhibition, % at 8 µM; 0.79% of 97,000 active; AID 704;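 active = inhibition above the screen-wide mean plus 3 SD, cut at about 35% in these data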;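 note: 0% = median DMSO wells and 100% = median Neomycin B control wells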
Target sequence (P05866 whole entry, looked up): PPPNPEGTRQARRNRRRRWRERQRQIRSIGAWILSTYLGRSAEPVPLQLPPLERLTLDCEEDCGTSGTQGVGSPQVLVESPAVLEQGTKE
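Assay system: labelled RRE RNA duplex and labelled Rev peptide / Medium: HEPES pH 7.5 salt buffer with EDTA / Reagent: labelled Rev peptide / Schedule: 5 + 15 min at 25 °C / Signal: FRET, excitation 480 nm, emission 540 nm donor and 671 nm acceptor / Benchmarks: DMSO and neomycin B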
CYP2C19 act – increases human CYP2C19 enzyme activity; P33261; recombinant CYP2C19, luciferin-H EGE luminescence; stronger effect = higher value; 0 = fully inhibited enzyme, 1 = untreated enzyme; activation factor at 5 µM; 96,000 tested, under 10 active; AID 1025;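 active = activation factor of at least 2 at 5 µM in the primary screen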;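 note: 0 = wells with 2.5 mM tranylcypromine and 1 = vehicle-only wells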
CYP2C9 inh – human CYP2C9 inhibition | P11712 | CYP2C9 Supersomes, luciferin-H conversion, luminescence | inhibition, % at 5 µM | 20% of 96,000 active | AID 777;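 active = blocking of liver enzyme CYP2C9 beyond about 50% at 5 µM, limit read from the data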
The depositor's hits bear a star.

CCOC(=O)CC12CN3CN(C1)CC(CC(=O)OCC)(C3)C2=O was read as CYP2C9 activ 1.1, CYP2C19 inhib -7.0, Cav32 inh 0.0554, Rev-RRE block 7.4, CYP2C19 act 1.1 and CYP2C9 inh -11.0.
`CC1(C)NC(=O)N(CC(O)CN2CCOCC2)C1=O` (configuration not stated) gave CYP2C9 activ 0.6, CYP2C19 inhib 56.0*, Cav32 inh -2.09, Rev-RRE block 6.5, CYP2C19 act 0.4 and CYP2C9 inh 44.6.
For Cn1c(=O)c2c(ncn2CC(=O)N2CCN(c3ccc(F)cc3)CC2)n(C)c1=O the results were CYP2C9 activ 0.2, CYP2C19 inhib -0.2, Cav32 inh 0.978, Rev-RRE block 1.6, CYP2C19 act 1 and CYP2C9 inh 77.7*.
`CCS(=O)(=O)c1ccc2c(c1)N(S(C)(=O)=O)CC(C(=O)NC1CC1)O2` (configuration not stated) gave CYP2C9 activ 0.8, CYP2C19 inhib 8.0, Cav32 inh 0.334, Rev-RRE block 6.6, CYP2C19 act 0.9 and CYP2C9 inh 20.6.
Screening CN(c1ccccc1)S(=O)(=O)c1ccc(NC(=O)c2ccc(-c3ccccc3)cc2)cc1 returned CYP2C9 activ 0.2, CYP2C19 inhib 62.3*, Cav32 inh -1.83, Rev-RRE block 2.3, CYP2C19 act 0.4 and CYP2C9 inh 84.1*.
`CC(=O)NCCc1ccc(S(=O)(=O)NCc2ccc3c(c2)OCO3)cc1` gave CYP2C9 activ 0.5, CYP2C19 inhib 61.1*, Cav32 inh 0.522, Rev-RRE block 3.2, CYP2C19 act 0.4 and CYP2C9 inh 46.6.
For Cc1ccc(CSc2nc3c(c(=O)[nH]2)C(c2ccncc2)C2=C(CCCC2=O)N3)cc1 (configuration not stated) the results were CYP2C9 activ 0.1, CYP2C19 inhib 93.8*, Cav32 inh 0.201, Rev-RRE block -2.7, CYP2C19 act 0.1 and CYP2C9 inh 94.6*.
For CC1(C)CC(=O)C2=C(C1)N(Cc1ccco1)C(=O)C2(O)C(F)(F)F (configuration not stated) the results were CYP2C9 activ 0.9, CYP2C19 inhib 10.7, Cav32 inh -0.0128, Rev-RRE block -4.4, CYP2C19 act 0.9 and CYP2C9 inh 9.4.
For CCOC(=O)/C(C#N)=C/c1cc(C)n(-c2ccc(C)cc2)c1C the results were CYP2C9 activ 0.4, CYP2C19 inhib 15.7, Cav32 inh 0.927, Rev-RRE block 2.8, CYP2C19 act 0.8 and CYP2C9 inh 55.1*.
Screening CCCNC(=S)N1CCC(NC(=O)C2CCCCC2)CC1 returned CYP2C9 activ 1.3, CYP2C19 inhib -18.0, Cav32 inh 0.47, Rev-RRE block -3.6, CYP2C19 act 1.2 and CYP2C9 inh -26.2.
`CCCNC(=O)C(=O)NCCC1=CCCCC1` gave CYP2C9 activ 0.9, CYP2C19 inhib 54.4*, Cav32 inh 1.03, Rev-RRE block 1.7, CYP2C19 act 0.5 and CYP2C9 inh 10.5.
`COc1cc(OC)c(C(=O)Nc2cccc(C(C)=O)c2)cc1OC` gave CYP2C9 activ 0.4, CYP2C19 inhib 32.9, Cav32 inh -0.532, Rev-RRE block 2.3, CYP2C19 act 0.7 and CYP2C9 inh 58.8*.
CCOc1ccc(NC(=O)CC2C(=O)N(c3cccc(OC)c3)C(=O)N2C(C)C)cc1 (configuration not stated) was read as Cav32 inh 0.015.
Screening O=C(CNCCC1=CCCCC1)Nc1ccc(N2CCCCCC2)cc1 returned CYP2C9 activ 1, CYP2C19 inhib 0.4, Cav32 inh -5.06*, Rev-RRE block -10.1, CYP2C19 act 1 and CYP2C9 inh 2.5.
`CCn1ncc(Br)c1C(=O)NC(C)c1ccccc1` (configuration not stated) gave Cav32 inh -3.32 and Rev-RRE block 1.7.
Screening Cc1n[nH]c(C)c1C(=O)CC1(O)C(=O)N(CCc2ccccc2)c2ccc(Br)cc21 (configuration not stated) returned CYP2C9 activ 0.3, CYP2C19 inhib 55.7*, Cav32 inh -0.084, Rev-RRE block 14.3, CYP2C19 act 0.4 and CYP2C9 inh 66.2*.
`CCC(C)NS(=O)(=O)c1ccc(S(=O)(=O)N2CCCC3(CCCCC3)C2)cc1` (configuration not stated) gave CYP2C9 activ 0.3, CYP2C19 inhib 35.4, Cav32 inh -6.35*, Rev-RRE block 8.4, CYP2C19 act 0.6 and CYP2C9 inh 73.5*.
`c1coc(-c2nc(-c3ccco3)c(-c3ccco3)nc2-c2ccco2)c1` gave CYP2C9 activ 0.8, CYP2C19 inhib 4.0, Cav32 inh 0.128, Rev-RRE block -149.6, CYP2C19 act 1 and CYP2C9 inh 16.9.
CC1(c2nnc(-c3cccc(Cl)c3)o2)CC(c2cccc(Cl)c2)=NO1 (configuration not stated) was read as Cav32 inh 0.595.
`Cc1ccc(-n2c(SCC(N)=O)nc3c([nH]c4ccccc43)c2=O)cc1` gave CYP2C9 activ 0.2, CYP2C19 inhib 9.0, Cav32 inh 0.679, CYP2C19 act 0.9 and CYP2C9 inh 78.6*.
CS(=O)(=O)N(CC(=O)N1CCCCCC1)c1cccc(Br)c1 was read as CYP2C9 activ 0.6, CYP2C19 inhib 76.6*, Cav32 inh 1.2, Rev-RRE block 1.5, CYP2C19 act 0.2 and CYP2C9 inh 40.7.
`CC(=O)Nc1cc(-c2nn(CC(=O)N3CCCCC3)c(=O)c3ccccc23)ccc1N1CCOCC1` gave CYP2C9 activ 0.9, CYP2C19 inhib -2.6, Cav32 inh 0.0178, Rev-RRE block 2.0, CYP2C19 act 1 and CYP2C9 inh 11.5.
`CCN(CC)S(=O)(=O)c1cccc(C(=O)NCC2CCCO2)c1` (configuration not stated) gave CYP2C9 activ 1, CYP2C19 inhib -11.3, Cav32 inh 0.512, Rev-RRE block 9.4, CYP2C19 act 1.1 and CYP2C9 inh -2.7.
`COc1cccc(C(=O)NCc2ccc(-c3nc4ccccc4s3)cc2)c1` gave CYP2C9 activ 0.2, CYP2C19 inhib 38.6, Cav32 inh -0.71, Rev-RRE block 11.2, CYP2C19 act 0.6 and CYP2C9 inh 81.5*.
`Cc1n[nH]c(C)c1C(=O)CC1(O)C(=O)N(Cc2ccccc2)c2ccc(Br)cc21` (configuration not stated) gave CYP2C9 activ 0.4, CYP2C19 inhib 98.9*, Cav32 inh 0.522, Rev-RRE block 8.7, CYP2C19 act 0 and CYP2C9 inh 60.9*.
Screening COc1ccc(C(=O)Nc2cccc(OC(=O)c3ccc(C)c(C)c3)c2)cc1 returned CYP2C9 activ 0.3, CYP2C19 inhib 26.9, Rev-RRE block 12.1, CYP2C19 act 0.7 and CYP2C9 inh 69.9*.
